Measurements as given in article PMC3065953 (Inorganic chemistry, 2011).
Like-named read-outs stand apart in the source and are kept apart here.

Legend:
[1] = Cyclic voltammetry in DMF; format: physicochemical; settings: for Ep, V vs. Ag/AgCl (peak reduction potential): DMF, 0.1 M (n-Bu4N)PF6, scan rate 100 mV/s; for reduction peak potential: vs. Ag/AgCl, in DMF
[2] = cited from earlier work; for peak potential: in water / aqueous media; for Ep, V vs. Ag/AgCl (peak reduction potential): value in parentheses, aqueous solution
[3] = Cyclic voltammetry in aqueous solution; format: physicochemical; settings: value in parentheses, this work (Figure S3)
[4] = test system: human normal lung fibroblasts (MRC-5) cells; assay: MTT cytotoxicity assay in MRC-5 cells; format: cell-based; settings: for cytotoxicity relative to cisplatin / IC50: MRC-5 cells; for IC50: MTT assay, 72-h exposure, mean ± SD of at least three experiments; for factor less cytotoxic in the healthy cells compared to the cancerous cells: MRC-5 vs. A549 IC50
In short: (§1)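 Cells kept in DMEM/10% FBS/1% penicillin-streptomycin at 37 °C, 5% CO2. Seeded 1500 (A549) or 2500 (MRC-5) cells/well, 24 h, then 72 h in fresh medium with graded Pt concentrations. Pt(IV) complexes diluted from 10–20 mM DMSO stocks, reference Pt(II) drug from 2 mM PBS stock. MTT 0.8 mg/mL, 4 h; formazan dissolved in DMSO/10% pH 10.5 glycine buffer; A570. Viability normalized to Pt-free wells; IC50 extrapolated from curves. ≥3 independent experiments in triplicate.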

[5] = test system: human lung carcinoma (A549) cells; assay: MTT cytotoxicity assay in A549 cells; format: cell-based; settings: 72-h exposure, mean ± SD of at least three experiments
In short: as §1

Ep, V vs. Ag/AgCl (peak reduction potential) [1] | reduction peak potential [1] | Ep, V vs. Ag/AgCl (peak reduction potential) [3] | Structure (SMILES) | peak potential [2] | Ep, V vs. Ag/AgCl (peak reduction potential) [2] | cytotoxicity relative to cisplatin [4] | IC50 [4] | factor less cytotoxic in the healthy cells compared to the cancerous cells [4] | IC50 [5]
−0.35 V | −345 mV | 0.01 V | [NH2][Pt]([NH2])([Cl])([Cl])([O]C(=O)C(F)(F)F)[O]C(=O)C(F)(F)F [Compound 2, c,c,t-[Pt(NH3)2Cl2(O2CCF3)2]] | – | – | – | – | – | –
−0.45 V | −454 mV | – | [NH2][Pt]([NH2])([Cl])([Cl])([Cl])[Cl] [Compound 3, cis-[Pt(NH3)2Cl4], reference compound] | −260 mV | −0.26 V | – | – | – | –
−0.72 V | – | – | COc1ccc(NC(=O)[O][Pt]([NH2])([NH2])([Cl])([Cl])[O]C(=O)Nc2ccc(OC)cc2)cc1 [Compound 9] | – | – | – | 9.3 ± 3.2 µM | – | 5.3 ± 2.5 µM
−0.63 V | −625 mV | – | [NH2][Pt]([NH2])([Cl])([Cl])([O]C(=O)Nc1cccc2ccccc12)[O]C(=O)Nc1cccc2ccccc12 [Compound 11] | – | – | – | 4.8 ± 0.3 µM | – | 4.3 ± 1.5 µM

The remaining lines, values behind:

Structure (SMILES) | Ep, V vs. Ag/AgCl (peak reduction potential) [1] | reduction peak potential [1] | Ep, V vs. Ag/AgCl (peak reduction potential) [3] | peak potential [2] | Ep, V vs. Ag/AgCl (peak reduction potential) [2] | cytotoxicity relative to cisplatin [4] | IC50 [4] | factor less cytotoxic in the healthy cells compared to the cancerous cells [4] | IC50 [5]
CC(=O)[O][Pt]([NH2])([NH2])([Cl])([Cl])[O]C(C)=O [Compound 1, c,c,t-[Pt(NH3)2Cl2(O2CCH3)2], reference compound] | −0.72 V | −722 mV | – | −635 mV | −0.64 V | – | – | – | –
CC(C)(C)NC(=O)[O][Pt]([NH2])([NH2])([Cl])([Cl])[O]C(=O)NC(C)(C)C [Compound 4] | −0.85 V | – | – | – | – | more toxic | 2.8 ± 0.8 µM | ~2 | 1 ± 0.3 µM
[NH2][Pt]([NH2])([Cl])([Cl])([O]C(=O)NC1CCCC1)[O]C(=O)NC1CCCC1 [Compound 5] | −0.85 V | – | – | – | – | more toxic | 2.3 ± 0.7 µM | ~2 | 0.6 ± 0.3 µM
[NH2][Pt]([NH2])([OH])([OH])([Cl])[Cl] [c,c,t-[Pt(NH3)2Cl2(OH)2]] | – | – | – | −880 mV | – | – | – | – | –
N.N.[Cl][Pt][Cl] [cisplatin, cis-diamminedichloroplatinum(II), reference compound] | – | – | – | – | – | – | 4.3 ± 1.3 µM | – | 7 ± 2.6 µM
